Test results as given in ChEMBL document CHEMBL5038657, “Discovery of Novel Inhibitors of Uridine Diphosphate-N-Acetylenolpyruvylglucosamine Reductase (MurB) from Pseudomonas aeruginosa, an Opportunistic Infectious Agent Causing Death in Cystic Fibrosis Patients” (J Med Chem, 2022).

Assays:
Pseudomonas aeruginosa [1] = assay: Binding affinity to Pseudomonas aeruginosa MurB assessed as change in melting temperature at 1 mM by differential scanning fluorimetry
In short: (§1)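 Recombinant Pa MurB (E. coli BL21(DE3)-expressed, SUMO tag cleaved; MurB–FAD complex) at 10 μM in 25 mM Tris–HCl pH 8.0, 150 mM NaCl, 5X SyproOrange with ligand in DMSO-d6. Ramped 25–95 °C in 0.5 °C steps of 30 s. ΔTm taken against DMSO-d6 reference, with NADP+ as positive control. Ligand at 5.0 mM run once (n = 1); at 1.0 mM run in triplicate (n = 3).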

Pseudomonas aeruginosa [2] = assay: Binding affinity to Pseudomonas aeruginosa MurB assessed as change in melting temperature at 5 mM by differential scanning fluorimetry; in short: as §1
[3] = Binding affinity to Pseudomonas aeruginosa MurB assessed as dissociation constant at 3 mM by isothermal titration calorimetry

Cc1cc(C(=O)O)c(C)n1Cc1cccs1
ΔTm (Pseudomonas aeruginosa [1]): 1.5 °C
ΔTm (Pseudomonas aeruginosa [2]): 2 °C

NCc1ccc2[nH]ccc2c1
ΔTm (Pseudomonas aeruginosa [1]): 0.2 °C
ΔTm (Pseudomonas aeruginosa [2]): 1 °C

O=C(O)c1cnn(-c2ccccc2)c1C(F)(F)F
ΔTm (Pseudomonas aeruginosa [1]): 1 °C

NC(=O)c1ccc[n+]([C@@H]2O[C@H](COP(=O)(O)OP(=O)(O)OC[C@H]3O[C@@H](n4cnc5c(N)ncnc54)[C@H](OP(=O)(O)O)[C@@H]3O)[C@@H](O)[C@H]2O)c1
ΔTm (Pseudomonas aeruginosa [1]): 3.5 °C

Cc1cc(C(=O)O)c(C(F)(F)F)n1-c1ccccc1
ΔTm (Pseudomonas aeruginosa [1]): 2 °C
Kd [3]: 112 µM

NC(=O)c1cccc(-n2ncc(C(=O)O)c2C(F)(F)F)c1
ΔTm (Pseudomonas aeruginosa [1]): 0.5 °C

Cc1c(C(=O)O)cnn1-c1ccccc1
ΔTm (Pseudomonas aeruginosa [1]): 0.5 °C
ΔTm (Pseudomonas aeruginosa [2]): 1.5 °C

O=C(O)c1cnn(Cc2cccs2)c1C(F)(F)F
ΔTm (Pseudomonas aeruginosa [1]): 1 °C

Cc1cc(Cl)c(Cl)cc1-n1ncc(C(=O)O)c1C(F)(F)F
ΔTm (Pseudomonas aeruginosa [1]): 5 °C

NCc1ccc2sccc2c1
ΔTm (Pseudomonas aeruginosa [1]): 0 °C
ΔTm (Pseudomonas aeruginosa [2]): 1 °C

O=C(O)c1cnn(-c2c(Cl)cccc2Cl)c1C(F)(F)F
ΔTm (Pseudomonas aeruginosa [1]): 2.5 °C

O=C(O)CCc1cccc(Cl)c1
ΔTm (Pseudomonas aeruginosa [1]): 0.5 °C
ΔTm (Pseudomonas aeruginosa [2]): 1 °C

NC(=O)C1=CN([C@@H]2O[C@H](COP(=O)(O)OP(=O)(O)OC[C@H]3O[C@@H](n4cnc5c(N)ncnc54)[C@H](OP(=O)(O)O)[C@@H]3O)[C@@H](O)[C@H]2O)C=CC1
ΔTm (Pseudomonas aeruginosa [1]): 3 °C

O=C(O)c1cnn(-c2ccncc2)c1C(F)(F)F
ΔTm (Pseudomonas aeruginosa [1]): 0 °C

CS(=O)(=O)NC(=O)c1cnn(-c2ccccc2)c1C(F)(F)F
ΔTm (Pseudomonas aeruginosa [1]): 0.5 °C

Cc1cccc(-n2ncc(C(=O)O)c2C(F)(F)F)c1C
ΔTm (Pseudomonas aeruginosa [1]): 2 °C

Cc1c(-n2c(C)cc(C(=O)O)c2C(F)(F)F)ccc(Cl)c1Cl
ΔTm (Pseudomonas aeruginosa [1]): 2.7 °C
Kd [3]: 11.4 µM

O=C(O)c1cnn(-c2cccnc2)c1C(F)(F)F
ΔTm (Pseudomonas aeruginosa [1]): 0.3 °C

Cc1cccc(C)c1-n1ncc(C(=O)O)c1C(F)(F)F
ΔTm (Pseudomonas aeruginosa [1]): 2.5 °C

Cc1cc(Cl)c(Cl)cc1-n1c(C)cc(C(=O)O)c1C(F)(F)F
ΔTm (Pseudomonas aeruginosa [1]): 4.7 °C

Cc1cc(C(=O)O)c(C)n1-c1ccccc1
ΔTm (Pseudomonas aeruginosa [1]): 2 °C
Kd [3]: 110 µM

O=C(O)c1cnn(-c2ccccc2C(F)(F)F)c1C(F)(F)F
ΔTm (Pseudomonas aeruginosa [1]): 1 °C

O=C(O)Cc1ccccc1
ΔTm (Pseudomonas aeruginosa [1]): 0 °C
ΔTm (Pseudomonas aeruginosa [2]): 1 °C

O=C(O)c1cnn(-c2ccccc2)c1CO
ΔTm (Pseudomonas aeruginosa [1]): 0.2 °C

Cc1cc(C(=O)O)n[nH]1
ΔTm (Pseudomonas aeruginosa [1]): 0 °C
ΔTm (Pseudomonas aeruginosa [2]): 1 °C

O=C(O)c1cnn(-c2ccc(C(F)(F)F)cc2)c1C(F)(F)F
ΔTm (Pseudomonas aeruginosa [1]): 1 °C

CCOC(=O)c1cnn(-c2ccccc2Cl)c1C(F)(F)F
ΔTm (Pseudomonas aeruginosa [1]): 0 °C

Cc1cc([N+](=O)[O-])ccc1-n1ncc(C(=O)O)c1C(F)(F)F
ΔTm (Pseudomonas aeruginosa [1]): 1.7 °C

O=C(O)c1cnn(-c2ccccc2)c1O
ΔTm (Pseudomonas aeruginosa [1]): 0.7 °C

CN1C(=O)C(=O)c2ccccc21
ΔTm (Pseudomonas aeruginosa [1]): 1 °C
ΔTm (Pseudomonas aeruginosa [2]): 4 °C

Cc1nc(C(=O)O)c(C)n1-c1ccccc1
ΔTm (Pseudomonas aeruginosa [1]): 0.7 °C

Nc1c(C(=O)O)cnn1-c1ccccc1
ΔTm (Pseudomonas aeruginosa [1]): 0 °C

Cc1cccc(C)c1-n1c(C)cc(C(=O)O)c1C
ΔTm (Pseudomonas aeruginosa [1]): 3 °C

Cc1cc(C(=O)O)c(C)n1-c1ccc(Cl)cc1
ΔTm (Pseudomonas aeruginosa [1]): 1.5 °C

Cc1cccc(C)c1-n1ncc(C(=O)NS(=O)(=O)c2ccccc2)c1C(F)(F)F
ΔTm (Pseudomonas aeruginosa [1]): 3 °C

Cc1ccccc1-n1c(C)cc(C(=O)O)c1C
ΔTm (Pseudomonas aeruginosa [1]): 2 °C

Cc1c(-n2ncc(C(=O)O)c2C(F)(F)F)ccc(Cl)c1Cl
ΔTm (Pseudomonas aeruginosa [1]): 3.7 °C
Kd [3]: 11.3 µM

O=C(O)c1cnn(-c2ccccc2Cl)c1C(F)(F)F
ΔTm (Pseudomonas aeruginosa [1]): 1.5 °C
Kd [3]: 148 µM

O=C(O)c1cnn(-c2ccc(Cl)c(Cl)c2)c1C(F)(F)F
ΔTm (Pseudomonas aeruginosa [1]): 2.3 °C
Kd [3]: 26.1 µM

O=C(NS(=O)(=O)c1ccccc1)c1cnn(-c2ccccc2)c1C(F)(F)F
ΔTm (Pseudomonas aeruginosa [1]): 1 °C

Cc1c(C(=O)O)cc(CCO)n1-c1ccccc1
ΔTm (Pseudomonas aeruginosa [1]): 2 °C

O=C(O)c1ccc(Cl)c(Cl)c1
ΔTm (Pseudomonas aeruginosa [1]): 0.5 °C
ΔTm (Pseudomonas aeruginosa [2]): 1 °C

Cc1c(C(=O)O)nnn1-c1ccccc1
ΔTm (Pseudomonas aeruginosa [1]): 0.5 °C

Cc1cc(CC(=O)O)on1
ΔTm (Pseudomonas aeruginosa [1]): 0 °C
ΔTm (Pseudomonas aeruginosa [2]): 1 °C

O=C(O)c1cnn(Cc2ccccc2)c1C(F)(F)F
ΔTm (Pseudomonas aeruginosa [1]): 1 °C

O=C(O)c1cnn(-c2ccccc2Br)c1C(F)(F)F
ΔTm (Pseudomonas aeruginosa [1]): 2 °C

N#CCc1nc2ccccc2s1
ΔTm (Pseudomonas aeruginosa [1]): 0 °C
ΔTm (Pseudomonas aeruginosa [2]): 1 °C

Cc1ccccc1-n1c(C)cc(C(=O)O)c1C(F)(F)F
ΔTm (Pseudomonas aeruginosa [1]): 2.5 °C

NC(=O)c1cnn(-c2ccccc2)c1C(F)(F)F
ΔTm (Pseudomonas aeruginosa [1]): 0 °C

O=C(O)COc1ccc(Cl)c(Cl)c1
ΔTm (Pseudomonas aeruginosa [1]): 1 °C
ΔTm (Pseudomonas aeruginosa [2]): 1.5 °C

Cc1cc(C(=O)O)c(C)n1-c1cccc(Cl)c1
ΔTm (Pseudomonas aeruginosa [1]): 1.5 °C

Cc1ccc(C)c(-n2ncc(C(=O)O)c2C(F)(F)F)c1
ΔTm (Pseudomonas aeruginosa [1]): 2 °C
Kd [3]: 138 µM

O=C(O)Cc1ccc(Cl)c(Cl)c1
ΔTm (Pseudomonas aeruginosa [1]): 1 °C
ΔTm (Pseudomonas aeruginosa [2]): 1.5 °C

Cc1cc(C(=O)O)c(C)n1-c1ccc(Cl)c(Cl)c1
ΔTm (Pseudomonas aeruginosa [1]): 2.3 °C

Cc1c(C(=O)NS(=O)(=O)Cc2ccccc2)cnn1-c1ccccc1
ΔTm (Pseudomonas aeruginosa [1]): 0 °C

Cc1c(C(=O)NCc2ccccc2)cnn1-c1ccccc1
ΔTm (Pseudomonas aeruginosa [1]): 0 °C

Cc1ccccc1-n1ncc(C(=O)O)c1C(F)(F)F
ΔTm (Pseudomonas aeruginosa [1]): 2 °C

O=C(O)c1cnn(-c2cccs2)c1C(F)(F)F
ΔTm (Pseudomonas aeruginosa [1]): 0.3 °C

O=C(O)c1cnn(-c2ccccc2F)c1C(F)(F)F
ΔTm (Pseudomonas aeruginosa [1]): 1 °C

Cc1cccc(C)c1-n1ncc(C(=O)NS(=O)(=O)c2cccc(Br)c2)c1C(F)(F)F
ΔTm (Pseudomonas aeruginosa [1]): 1.3 °C

Cc1ccc(-n2ncc(C(=O)O)c2C(F)(F)F)c(C)c1
ΔTm (Pseudomonas aeruginosa [1]): 2.3 °C

Cc1c(-n2c(C)cc(C(=O)O)c2C)ccc(Cl)c1Cl
ΔTm (Pseudomonas aeruginosa [1]): 4 °C

O=C1Nc2ccccc2C1=O
ΔTm (Pseudomonas aeruginosa [1]): 1 °C
ΔTm (Pseudomonas aeruginosa [2]): 3.5 °C

Cc1cc(Cl)c(Cl)cc1-n1c(C)cc(C(=O)O)c1C
ΔTm (Pseudomonas aeruginosa [1]): 3.5 °C
Kd [3]: 24.1 µM

Cc1cc(Cl)c(Cl)cc1-n1ncc(C(=O)NS(=O)(=O)c2ccccc2)c1C(F)(F)F
ΔTm (Pseudomonas aeruginosa [1]): 2.7 °C
Kd [3]: 12 µM
